According to ChEMBL document CHEMBL3593190, “Triterpenoids with Promoting Effects on the Differentiation of PC12 Cells from the Steamed Roots of Panax notoginseng” (J Nat Prod, 2015):

Columns and labels:
[1] = system: A549; test: Cytotoxicity against human A549 cells; format: functional, cell-based
[2] = Cytotoxicity against human […] cells; format: functional, cell-based
[3] = system: HL-60; test: Cytotoxicity against human HL60 cells; format: functional, cell-based
[4] = system: MCF7; test: Cytotoxicity against human MCF7 cells; format: functional, cell-based
[5] = system: SW480; test: Cytotoxicity against human SW480 cells; format: functional, cell-based
[6] = system: PC-12; test: Neurotrophic activity in rat PC12 cells assessed as stimulation of NGF-induced neurite outgrowth at 10 uM after 72 hrs by phase-contrast microscopic analysis relative to control; format: functional
Procedure, shortened: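 PC12 cells kept in F12 with 12.5% horse serum and 2.5% FBS at 37 °C, 5% CO2, then seeded at 5 × 10^4 cells/mL on poly-L-lysine. After 24 h, medium switched to 10 μM compound (DMSO, final 0.05%) plus 5 ng/mL NGF; controls: no NGF, 5 ng/mL or 50 ng/mL NGF. After 72 h, phase-contrast scoring: neurite ≥ soma diameter; % neurite-bearing cells, ≥100 cells/view, 5 views/well.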

[7] = system: Human alphaherpesvirus 1; test: Antiviral activity against HSV1; format: functional, organism-based
[8] = system: Human alphaherpesvirus 2; test: Antiviral activity against HSV2; format: functional, organism-based

Structure (SMILES) | IC50 [1] [µM] | IC50 [2] [µM] | IC50 [3] [µM] | IC50 [4] [µM] | IC50 [5] [µM] | Activity [6] [%] | EC50 [7] [µM] | EC50 [8] [µM]
CC(C)=CCC[C@@](C)(O)[C@H]1CC[C@]2(C)[C@@H]1[C@H](O)C[C@@H]1[C@@]3(C)CC[C@H](O[C@@H]4O[C@H](CO)[C@@H](O)[C@H](O)[C@H]4O[C@@H]4O[C@H](CO)[C@@H](O)[C@H](O)[C@H]4O)C(C)(C)[C@@H]3CC[C@]12C | > 10 | > 10 | > 10 | > 10 | > 10 | 9.5 | – | –
CC(C)(O)[C@@H](O)/C=C/[C@](C)(O)[C@H]1CC[C@]2(C)[C@@H]1[C@H](O)C[C@@H]1[C@@]3(C)CC[C@H](O[C@@H]4O[C@H](CO)[C@@H](O)[C@H](O)[C@H]4O[C@@H]4O[C@H](CO)[C@@H](O)[C@H](O)[C@H]4O)C(C)(C)[C@@H]3CC[C@]12C | > 10 | > 10 | > 10 | > 10 | > 10 | 8.2 | – | –
CC(C)(O)[C@H](O)/C=C/[C@](C)(O)[C@H]1CC[C@]2(C)[C@@H]1[C@H](O)C[C@@H]1[C@@]3(C)CC[C@H](O[C@@H]4O[C@H](CO)[C@@H](O)[C@@H](O)[C@H]4O[C@@H]4O[C@H](CO)[C@@H](O)[C@H](O)[C@H]4O)C(C)(C)[C@@H]3CC[C@]12C | > 10 | > 10 | > 10 | > 10 | > 10 | 10.8 | – | –
C/C(=C\[C@@H](O)[C@H](O)C(C)(C)O)[C@H]1CC[C@]2(C)[C@@H]1[C@H](O)C[C@@H]1[C@@]3(C)CC[C@H](O)C(C)(C)[C@@H]3[C@@H](O[C@@H]3O[C@H](CO)[C@@H](O)[C@H](O)[C@H]3O)C[C@]12C | > 10 | > 10 | > 10 | > 10 | > 10 | 9.9 | – | –
C/C(=C/[C@H](O)[C@@H](O)C(C)(C)O)[C@H]1CC[C@]2(C)[C@@H]1[C@H](O)C[C@@H]1[C@@]3(C)CC[C@H](O)C(C)(C)[C@@H]3[C@@H](O[C@@H]3O[C@H](CO)[C@@H](O)[C@H](O)[C@H]3O)C[C@]12C | > 10 | > 10 | > 10 | > 10 | > 10 | 11.4 | – | –
C/C(=C/[C@@H](O)[C@H](O)C(C)(C)O)[C@H]1CC[C@]2(C)[C@@H]1[C@H](O)C[C@@H]1[C@@]3(C)CC[C@H](O)C(C)(C)[C@@H]3[C@@H](O[C@@H]3O[C@H](CO)[C@@H](O)[C@H](O)[C@H]3O)C[C@]12C | > 10 | > 10 | > 10 | > 10 | > 10 | 10.9 | – | –
CO[C@@H](/C=C(\C)[C@H]1CC[C@]2(C)[C@@H]1[C@H](O)C[C@@H]1[C@@]3(C)CC[C@H](O)C(C)(C)[C@@H]3[C@@H](O[C@@H]3O[C@H](CO)[C@@H](O)[C@H](O)[C@H]3O)C[C@]12C)[C@@H]1OC1(C)C | > 10 | > 10 | > 10 | > 10 | > 10 | 11.6 | – | –
CO[C@@H](/C=C(\C)[C@H]1CC[C@]2(C)[C@@H]1[C@H](O)C[C@@H]1[C@@]3(C)CC[C@H](O[C@@H]4O[C@H](CO)[C@@H](O)[C@H](O)[C@H]4O[C@@H]4O[C@H](CO)[C@@H](O)[C@H](O)[C@H]4O)C(C)(C)[C@@H]3CC[C@]12C)[C@@H]1OC1(C)C | > 10 | > 10 | > 10 | > 10 | > 10 | 11.4 | – | –
C/C(=C\C[C@H](O)C(C)(C)O)[C@H]1CC[C@]2(C)[C@@H]1[C@H](O)C[C@@H]1[C@@]3(C)CC[C@H](O)C(C)(C)[C@@H]3[C@@H](O[C@@H]3O[C@H](CO)[C@@H](O)[C@H](O)[C@H]3O)C[C@]12C | > 10 | > 10 | > 10 | > 10 | > 10 | 9.3 | – | –
CC(C)=CCC[C@@](C)(O)[C@H]1CC[C@]2(C)[C@@H]1[C@H](O)C[C@@H]1[C@@]3(C)CC[C@H](O)C(C)(C)[C@@H]3[C@@H](O[C@@H]3O[C@H](CO)[C@@H](O)[C@H](O)[C@H]3O)C[C@]12C | > 10 | > 10 | > 10 | > 10 | > 10 | 8.5 | – | –
C=C(CCC=C(C)C)[C@H]1CC[C@]2(C)[C@@H]1[C@H](O)C[C@@H]1[C@@]3(C)CC[C@H](O[C@@H]4O[C@H](CO)[C@@H](O)[C@H](O)[C@H]4O)C(C)(C)[C@@H]3CC[C@]12C | > 10 | > 10 | > 10 | > 10 | > 10 | 8.9 | – | –
CC(=O)OC[C@H]1O[C@@H](O[C@H]2[C@H](O[C@H]3CC[C@]4(C)[C@H]5C[C@@H](O)[C@@H]6[C@@H]([C@@](C)(O)CCC=C(C)C)CC[C@@]6(C)[C@]5(C)CC[C@H]4C3(C)C)O[C@H](CO)[C@@H](O)[C@@H]2O)[C@H](O)[C@@H](O)[C@@H]1O | > 10 | > 10 | > 10 | > 10 | > 10 | 9.3 | – | –
CC(=O)OC[C@H]1O[C@@H](O[C@H]2[C@H](O[C@H]3CC[C@]4(C)[C@H]5C[C@@H](O)[C@@H]6[C@@H]([C@](C)(O)CCC=C(C)C)CC[C@@]6(C)[C@]5(C)CC[C@H]4C3(C)C)O[C@H](CO)[C@@H](O)[C@@H]2O)[C@H](O)[C@@H](O)[C@@H]1O | > 10 | > 10 | > 10 | > 10 | > 10 | 13.4 | – | –
CC(C)(O)CCC[C@@](C)(O)[C@H]1CC[C@]2(C)[C@@H]1[C@H](O)C[C@@H]1[C@@]3(C)CC[C@H](O)C(C)(C)[C@@H]3[C@@H](O[C@@H]3O[C@H](CO)[C@@H](O)[C@H](O)[C@H]3O)C[C@]12C | > 10 | > 10 | > 10 | > 10 | > 10 | 8.6 | – | –
C=C(CCCC(C)(C)O)[C@H]1CC[C@]2(C)[C@@H]1[C@H](O)C[C@@H]1[C@@]3(C)CC[C@H](O)C(C)(C)[C@@H]3[C@@H](O[C@@H]3O[C@H](CO)[C@@H](O)[C@H](O)[C@H]3O)C[C@]12C | > 10 | > 10 | > 10 | > 10 | > 10 | 8.3 | – | –
CC(C)=CCC[C@](C)(O)[C@H]1CC[C@]2(C)[C@@H]1[C@H](O)C[C@@H]1[C@@]3(C)CC[C@H](O[C@@H]4O[C@H](CO)[C@@H](O)[C@H](O)[C@H]4O[C@@H]4O[C@H](CO)[C@@H](O)[C@H](O)[C@H]4O[C@@H]4OC[C@@H](O)[C@H](O)[C@H]4O)C(C)(C)[C@@H]3CC[C@]12C | – | – | – | – | – | – | 16.5 | 19.4
